# Legend:
# Assay type in all cases: tissue-based, Muscle tissue
# [1] = Cytotoxicity against human skeletal muscle Myoblast assessed as change in POLG mitochondrial RNA level on day 5 by RT-PCR relative to untreated control
# Method in brief: (§1)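 Proliferating human skeletal muscle myoblasts were treated from 20-30% confluence in growth medium, with NRTIs dissolved in sterile water. Doses were plasma Cmax levels (ddI 11.8, d4T 3.6, AZT 7.1, 3TC 8.3, ABV 3.0 μmol), given singly or as combinations. Controls got medium only, and medium was renewed every 2 days at 37°C, 5% CO2. Real-time RT-PCR copies were normalized to G6PDH and expressed relative to untreated cells. Five repeats.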
# [2] = Cytotoxicity against human skeletal muscle Myoblast assessed as change in Tfam mitochondrial RNA level on day 2 by RT-PCR relative to untreated control; method in brief: as §1
# [3] = Cytotoxicity against human skeletal muscle Myoblast assessed as increase in mitochondrial DNA on day 2 by RT-PCR relative to untreated control
# Method in brief: (§2)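 Myoblasts were treated from 20-30% confluence with NRTIs at plasma Cmax levels (ddI 11.8, d4T 3.6, AZT 7.1, 3TC 8.3, ABV 3.0 μmol), singly or combined. Medium was changed every 2 days at 37°C, 5% CO2, and cells were harvested on day 2 or 5. mtDNA and nDNA were measured by LightCycler real-time PCR in duplicate. The mtDNA:nDNA ratio is expressed relative to untreated cells. Five repeats.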
# [4] = Cytotoxicity against human skeletal muscle Myotube assessed as change in POLG mitochondrial RNA level on day 5 by RT-PCR relative to untreated control
# Method in brief: (§3)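 Myoblasts at 70-80% confluence were differentiated into myotubes for 72 h in alpha-MEM with 10% FCS and penicillin/streptomycin. They were then treated with NRTIs at plasma Cmax levels (ddI 11.8, d4T 3.6, AZT 7.1, 3TC 8.3, ABV 3.0 μmol) for 5 days at 37°C, 5% CO2, with medium renewed every 2 days. mtDNA:nDNA, or RNA:G6PDH copies by real-time PCR, is expressed relative to untreated cells. Five repeats.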
# [5] = Cytotoxicity against human skeletal muscle Myotube at 100 uL on day 5 by WST-1 assay
# Method in brief: (§4)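 After 5 days of NRTI treatment at Cmax levels, 100 μl WST-1 reagent was added per well and incubated 1 h at 37°C, 5% CO2. Supernatant absorbance was read at 450 nm in duplicate. Results are the ratio of treated to untreated wells, run in triplicate.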
# [6] = Cytotoxicity against human skeletal muscle Myoblast assessed as increase in mitochondrial DNA on day 5 by RT-PCR relative to untreated control; method in brief: as §2
# [7] = Cytotoxicity against human skeletal muscle Myoblast assessed as change in POLG mitochondrial RNA level on day 2 by RT-PCR relative to untreated control; method in brief: as §1
# [8] = Cytotoxicity against human skeletal muscle Myotube assessed as change in Tfam mitochondrial RNA level on day 5 by RT-PCR relative to untreated control; method in brief: as §3
# [9] = Cytotoxicity against human skeletal muscle Myoblast at 100 uL on day 5 by WST-1 assay; method in brief: as §4
# [10] = Cytotoxicity against human skeletal muscle Myoblast assessed as change in MTCYB mitochondrial RNA level on day 2 by RT-PCR relative to untreated control; method in brief: as §1
# [11] = Cytotoxicity against human skeletal muscle Myoblast assessed as change in MTCO3 mitochondrial RNA level on day 2 by RT-PCR relative to untreated control; method in brief: as §1
# [12] = Cytotoxicity against human skeletal muscle Myoblast assessed as change in Tfam mitochondrial RNA level on day 5 by RT-PCR relative to untreated control; method in brief: as §1
# [13] = Cytotoxicity against human skeletal muscle Myotube assessed as decrease in MTCYB mitochondrial RNA level on day 5 by RT-PCR relative to untreated control; method in brief: as §3
# [14] = Cytotoxicity against human skeletal muscle Myoblast assessed as decrease in mitochondrial DNA on day 2 by RT-PCR relative to untreated control; method in brief: as §2
# [15] = Cytotoxicity against human skeletal muscle Myoblast assessed as decrease in mitochondrial DNA on day 5 by RT-PCR relative to untreated control; method in brief: as §2
# [16] = Cytotoxicity against human skeletal muscle Myotube assessed as decrease in mitochondrial DNA on day 5 by RT-PCR relative to untreated control; method in brief: as §3
# [17] = Cytotoxicity against human skeletal muscle Myoblast assessed as decrease in MTCYB mitochondrial RNA level on day 5 by RT-PCR relative to untreated control; method in brief: as §1
# [18] = Cytotoxicity against human skeletal muscle Myotube assessed as decrease in MTCO3 mitochondrial RNA level on day 5 by RT-PCR relative to untreated control; method in brief: as §3
Structure (SMILES),Activity [1],Activity [2],Ratio [3],Activity [4],Activity [5],Ratio [6],Activity [7],Activity [8],Activity [9],Activity [10],Activity [11],Activity [12],Ratio [13],Ratio [14],Ratio [15],Ratio [16],Ratio [17],Ratio [18]
Nc1nc(NC2CC2)c2ncn([C@H]3C=C[C@@H](CO)C3)c2n1.Nc1nc(NC2CC2)c2ncn([C@H]3C=C[C@@H](CO)C3)c2n1.O=S(=O)(O)O [ABACAVIR SULFATE],Non-toxic,Non-toxic,1.19,Non-toxic,Non-toxic,1.07,Non-toxic,Non-toxic,Non-toxic,Non-toxic,Non-toxic,Non-toxic,–,–,–,–,–,–
O=c1[nH]cnc2c1ncn2[C@H]1CC[C@@H](CO)O1 [DIDANOSINE],Non-toxic,Non-toxic,–,Non-toxic,Non-toxic,–,Non-toxic,Non-toxic,Non-toxic,Non-toxic,Non-toxic,Non-toxic,0.66,0.51,0.22,0.5,0.51,–
Nc1ccn([C@@H]2CS[C@H](CO)O2)c(=O)n1 [LAMIVUDINE],Non-toxic,Non-toxic,1.16,Non-toxic,Non-toxic,0.94,Non-toxic,Non-toxic,Non-toxic,Non-toxic,Non-toxic,Non-toxic,–,–,–,–,–,–
Cc1cn([C@H]2C=C[C@@H](CO)O2)c(=O)[nH]c1=O [STAVUDINE],Non-toxic,Non-toxic,1.2,Non-toxic,Non-toxic,0.98,Non-toxic,Non-toxic,Non-toxic,Non-toxic,Non-toxic,Non-toxic,–,–,–,–,–,0.69
Cc1cn([C@H]2C[C@H](N=[N+]=[N-])[C@@H](CO)O2)c(=O)[nH]c1=O [ZIDOVUDINE],Non-toxic,Non-toxic,1.45,Non-toxic,Non-toxic,1.14,Non-toxic,Non-toxic,Non-toxic,Non-toxic,Non-toxic,Non-toxic,–,–,–,–,–,–

# — ChEMBL document CHEMBL1671862, “Impact of nucleoside reverse transcriptase inhibitors on mitochondrial DNA and RNA in human skeletal muscle cells” (Antimicrob Agents Chemother, 2008)
